From ChEMBL document CHEMBL1123816, “Synthesis and antidepressant properties of novel 2-substituted 4,5-dihydro-1H-imidazole derivatives” (J Med Chem, 1987) come the findings set out here.

In general, Ki refers to the dissociation constant of the complex between target and ligand, obtained from inhibition or displacement. Read a high Ki as lower affinity. What is called pA2 is the negative logarithm of the molar antagonist concentration that doubles the agonist concentration needed for the same response. A high value points to higher antagonist potency.

Experiment [1] deals with T1, Adrenergic receptor alpha-1 (Rattus norvegicus, UniProt P15823+P23944+P43140).
T1 sequence (P15823 whole entry): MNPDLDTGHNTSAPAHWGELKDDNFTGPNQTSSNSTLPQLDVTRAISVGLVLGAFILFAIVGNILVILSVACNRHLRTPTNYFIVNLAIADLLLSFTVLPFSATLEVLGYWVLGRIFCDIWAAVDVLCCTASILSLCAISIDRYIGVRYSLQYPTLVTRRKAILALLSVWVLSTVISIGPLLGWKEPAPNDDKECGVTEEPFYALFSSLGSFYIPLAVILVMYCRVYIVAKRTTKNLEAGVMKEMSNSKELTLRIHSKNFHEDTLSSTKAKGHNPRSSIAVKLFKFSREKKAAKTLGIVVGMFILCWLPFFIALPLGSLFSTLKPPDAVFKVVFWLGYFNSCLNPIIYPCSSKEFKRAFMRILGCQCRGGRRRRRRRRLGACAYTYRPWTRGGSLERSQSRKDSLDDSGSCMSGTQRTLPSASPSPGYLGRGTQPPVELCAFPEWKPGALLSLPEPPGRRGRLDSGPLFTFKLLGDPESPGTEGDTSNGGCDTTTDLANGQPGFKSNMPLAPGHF
T1 sequence (P23944 whole entry): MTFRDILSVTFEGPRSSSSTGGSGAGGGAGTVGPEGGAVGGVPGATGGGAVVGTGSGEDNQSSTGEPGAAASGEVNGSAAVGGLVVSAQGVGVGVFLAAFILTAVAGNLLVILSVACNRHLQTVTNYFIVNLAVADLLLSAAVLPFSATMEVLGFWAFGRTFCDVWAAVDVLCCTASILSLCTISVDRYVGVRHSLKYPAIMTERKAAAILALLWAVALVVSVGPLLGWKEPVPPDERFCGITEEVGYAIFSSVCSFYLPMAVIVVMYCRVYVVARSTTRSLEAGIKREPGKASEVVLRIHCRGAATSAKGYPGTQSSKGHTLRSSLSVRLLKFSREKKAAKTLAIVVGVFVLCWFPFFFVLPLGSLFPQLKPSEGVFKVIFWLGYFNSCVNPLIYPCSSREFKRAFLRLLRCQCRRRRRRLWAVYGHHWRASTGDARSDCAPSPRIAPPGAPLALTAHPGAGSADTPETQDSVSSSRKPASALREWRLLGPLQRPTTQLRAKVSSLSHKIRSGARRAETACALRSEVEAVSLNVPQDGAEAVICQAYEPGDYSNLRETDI
T1 sequence (P43140 whole entry): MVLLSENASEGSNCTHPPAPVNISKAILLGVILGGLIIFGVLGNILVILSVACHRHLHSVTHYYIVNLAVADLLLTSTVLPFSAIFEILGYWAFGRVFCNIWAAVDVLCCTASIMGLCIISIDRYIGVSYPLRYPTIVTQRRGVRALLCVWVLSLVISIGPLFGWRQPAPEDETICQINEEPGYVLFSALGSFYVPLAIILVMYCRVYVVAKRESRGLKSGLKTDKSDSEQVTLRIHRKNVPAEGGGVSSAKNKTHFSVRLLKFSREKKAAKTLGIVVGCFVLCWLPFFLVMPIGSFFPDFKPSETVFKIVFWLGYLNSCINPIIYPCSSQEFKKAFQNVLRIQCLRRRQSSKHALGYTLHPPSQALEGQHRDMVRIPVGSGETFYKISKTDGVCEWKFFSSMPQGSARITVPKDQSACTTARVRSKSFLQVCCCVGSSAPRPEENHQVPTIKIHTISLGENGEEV
The experiment can be described thus: Ability to displace [3H]prazosin from alpha-1 adrenergic receptor in rat brain homogenates in vitro. Format: tissue-based. Put shortly: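 Rat brain cortex membranes in 50 mM Tris pH 7.7, washed at 48000g, final resuspension 150 volumes. Incubated with 0.03 nM [3H]prazosin and graded test concentrations for 90 min at 25 °C. Unlabeled phentolamine (10 μM) defined nonspecific binding. Filtered on GF/B, scintillation counted. Triplicate assays; IC50 from logit plot converted to apparent Ki via Cheng–Prusoff.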

Experiment [2] can be described thus: selectivity ratio (Alpha-1[Methoxiamine]/Alpha2[clonidine]. Put shortly: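 Ratio derived from Schild pA2 values in rat vas deferens: α1 antagonism against methoxamine contractions (24 °C Krebs, three antagonist concentrations) versus α2 antagonism against clonidine inhibition of field-stimulated twitch (33–34 °C, 80 V, 1 ms, 0.15 Hz).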
Experiment [3] addresses T1, Adrenergic receptor alpha-1. The experiment can be described thus: In vitro antagonistic activity against alpha-1 adrenergic receptor in isolated unstimulated rat vas deferens (methoxamine-induced contractions).

`CC1=C(CC2=NCCN2)CCc2ccccc21.Cl` registered an inhibition constant (Ki) in experiment [1] of 0.148 µM. Further, the Selectivity ratio in experiment [2] was 1.3. The molecule also displayed a pA2 in experiment [3] of 7.08.
In experiment [1], `C1=C(CC2=NCCN2)CCc2ccccc21.Cl` [NAPAMEZOLE HYDROCHLORIDE] showed a Ki of 0.078 µM. For the same molecule, the Ratio in experiment [2] was 7.8. In addition, the pA2 in experiment [3] is listed as 6.87.
